Screening data (PubChem)
MDM2 E3 inh = MDM2-luciferase reporter signal enhancers, primary screen, MDM2 E3 ligase inhibitor project, cell-based, luminescence, 1536-well | E3 ubiquitin-protein ligase Mdm2 (Homo sapiens), Q00987 | cell-based MDM2 ubiquitination luciferase reporter, 2 h; 0 = plate control, 100 = twice control, blank-subtracted | signal enhancement, % at 5 µM | hit rate 0.11% among 210,000 | AID 1230, 2008;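 active means signal enhancement of 30% or more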;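 further: luminescence tracks abundance of the self-degrading MDM2-luciferase fusion protein; higher signal means inhibition of MDM2 E3 ligase activity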
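Timing – 2 h compound exposure at 37 °C · Assay system – mammalian cells stably expressing self-ubiquitinating, self-degrading MDM2 E3–luciferase fusion · Amount – 2000 cells seeded into each well · Measure – % luminescence enhancement versus blank-corrected plate control mean · Measured by – SteadyLite luminescence, 15 min reagent step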
Hsp70 activator = Hsp70 transcriptional activators, primary screen, cell-based, HeLa, Hsp70 promoter luciferase, luminescence, 10 µM; HeLa Hsp70 promoter luciferase reporter; scaled: vehicle 0, proteasome-inhibitor control 100%; hit rate 0.04% among 200,000; activation, % at 10 µM;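 active means activation above the mean across all tested compounds plus 3 SD, cutoff set per campaign, cut at about 5.5% in these data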;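 further: 100% = MG132 at 30 µM as the positive control and 0% = DMSO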
CHOP inh = inhibitors of CHOP promoter induction, primary screen, cell-based, unfolded protein response, luciferase reporter. CHO-K1 CHOP-promoter luciferase, tunicamycin-induced, 15-18 h. inhibition, % at 10 µM. hit rate 3.8% among 220,000. AID 2732, 2010;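 active means compounds that reduced the stress-induced luciferase reporter signal by more than about 70% of percent inhibition, limit read from the data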;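 further: 0% = tunicamycin plus vehicle and 100% = wells without tunicamycin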
S1P3 antagonist = S1P3 receptor antagonists, primary screen, cell-based; CHO S1P3 NFAT-BLA reporter, FRET fluorescence, antagonist mode; inhibition, % at 4.98 µM; AID 485, 2006; Sphingosine 1-phosphate receptor 3 (Homo sapiens), Q99500; hit rate 0.27% among 170,000;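 active means inhibition above the plate cutoff, the mean inhibition of test wells on that plate plus 3 SD, cut at about 28% in these data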;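 further: cells challenged with S1P at its EC80 of 0.8 µM; blue over green emission ratio from cleaved BLA substrate after 4 h stimulation; 0% = S1P-stimulated wells and 100% = unstimulated DMSO-only wells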
Target sequence (Q99500 whole entry, looked up): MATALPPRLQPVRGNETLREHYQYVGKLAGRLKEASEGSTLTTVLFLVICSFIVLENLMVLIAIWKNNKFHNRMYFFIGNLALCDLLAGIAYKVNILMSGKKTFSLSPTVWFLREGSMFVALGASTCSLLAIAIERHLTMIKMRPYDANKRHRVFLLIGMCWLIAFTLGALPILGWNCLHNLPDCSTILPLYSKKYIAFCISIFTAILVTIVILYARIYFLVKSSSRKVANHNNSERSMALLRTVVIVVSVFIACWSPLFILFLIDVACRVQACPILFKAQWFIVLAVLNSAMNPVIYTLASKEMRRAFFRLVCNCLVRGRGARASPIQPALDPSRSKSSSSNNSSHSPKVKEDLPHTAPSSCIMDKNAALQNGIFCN
* marks the source's active call; other numbers are inactive results; . = no result given. Most compounds without a hit are left out; they make up all but 4% or so of the library.

SMILES	MDM2 E3 inh	Hsp70 activator	CHOP inh	S1P3 antagonist
COC(=O)C1=C(CSc2nc3ccccc3o2)NC(=O)NC1c1cc(C)ccc1C (stereo unspecified)	-13	0	80*	0
COC(=O)CCCC(=O)Nc1ccc(Br)cc1	2	0	-8	15
CCNc1ccc(Br)cc(C(=O)/C=C/c2ccc(Cl)cc2Cl)c1=O	4	0	76*	.
C/C(=N\NC(=O)c1c(Cl)cnn1C)c1ccc(NC(=O)c2ccncc2)cc1	0	0	-16	0
N#Cc1cc2nc(O)c(O)nc2cc1[N+](=O)[O-]	.	.	-1	.
CC(c1cccs1)N(Cc1ccco1)C(=S)Nc1ccccc1Cl (stereo unspecified)	-4	0	17	-11
Cc1cc2oc(=O)cc(CN3CCC(C)CC3)c2cc1Cl	8	0	85*	9
O=C(Nc1cccnc1)c1sc2cccc(F)c2c1Cl	-8	0	39	-3
COC(=O)/C=C1/SC(=NC(=O)c2ccc(F)cc2)NC1=O	-20	.	-10	3
COc1ccc(C2/C=C\CN(C(=O)Nc3ccc(C(F)(F)F)cc3)CC(=O)N2Cc2ccc(F)cc2)cc1 (stereo unspecified)	5	.	75*	.
CCOc1ccccc1C(=O)N1CCN(C(c2ccccc2)c2ccccc2)CC1	-29	0	35	.
CCC1=[N+](C)c2cccc3cccc(c23)N1C	-24	0	13	17
CC(=O)c1c(C)[nH]c(C(=O)OCC(=O)Nc2ccc(C)cc2[N+](=O)[O-])c1C	-27	-1	89*	8
CC(=O)N(/N=C/c1cccc(C)c1)c1nc(-c2ccc(Br)cc2)cs1	-10	0	95*	.
COc1cc(C(=O)n2nc(C)cc2C)ccc1O	4	0	16	.
Cc1ccc(OCc2nc(-c3ccccc3)no2)cc1	-7	.	19	-12
Cc1ccc2c(c1)NC(=O)C(CC(=O)NCCCN1CCN(c3cc(Cl)ccc3C)CC1)O2 (stereo unspecified)	-7	0	79*	9
COc1ccc(-n2nnnc2SCc2nc3ccccc3s2)cc1	-9	0	82*	.
CC(C)c1nc(SCC(=O)Nc2cccc(C(F)(F)F)c2)c2c(=O)n(C)c(=O)n(C)c2n1	-3	0	70*	-3
COc1cc(S(=O)(=O)Nc2ccccc2)ccc1N=Cc1c(C)[nH]n(-c2ccc(C)cc2)c1=O	-12	0	49	2
CCN(CC)CCCN1C=C2C(=O)C(C)(OC(=O)C3CCCC3)C(=O)C=C2C=C1c1ccsc1 (stereo unspecified)	-9	.	4	.
Cc1ccc(NC(=O)COC(=O)CC2CCCC2)cc1Cl	4	0	72*	6
Cc1ccc(S(=O)(=O)Nc2ccccc2C(=O)Nc2nc(-c3ccc(F)cc3)cs2)cc1	-13	0	67	-1
CCc1c(C)sc(NC(=O)c2cc(-c3ccc(OC)c(OC)c3)on2)c1C#N	-17	0	83*	.
Cc1c(C(=O)Nc2ccc(Br)cc2)cnn1C	-4	0	1	-4
SMILES	MDM2 E3 inh	Hsp70 activator	CHOP inh	S1P3 antagonist
CCCCN(C(=O)NC(=O)Nc1cccc(C)c1C)S(C)(=O)=O	-20	0	81*	-9
COc1cccc(/C=C2/CN(C)CC3=C2OC(N)=C(C#N)C3c2cccc(OC)c2)c1 (stereo unspecified)	-11	0	27	.
CCOC(=O)C(=CNc1ccc(Oc2cccnc2)nc1)C(=O)OCC	-6	.	3	4
O=C1OCc2cc(NC(=O)C3COc4ccccc4O3)ccc21 (stereo unspecified)	.	0	-8	7
COc1ccc2c(CC(=O)Nc3ccccc3N3CCOCC3)coc2c1	-9	.	15	19
Cc1ccc(CCc2nnc(SCC(=O)Nc3cccc(Cl)c3)n2-c2ccccc2)o1	3	0	85*	2
O=C(c1cccc(Cl)c1)c1nn(-c2ccccc2)c(=O)cc1C(F)(F)F	-19	0	85*	.
O=C1/C(=C/c2cccnc2)CCC/C1=C\c1cccnc1	36*	3	63	-11
CCOC(=O)c1ccc(NC(=O)N2CCN(Cc3ccccc3)CC2)cc1	-9	0	-8	-11
Cc1[nH]c2ccccc2c1/C=C/c1nc2ccccc2c(=O)n1-c1ccc([N+](=O)[O-])cc1	-8	0	-4	-17
Cc1cc(C(=O)Nc2cc(C(C)(C)C)on2)c(C)o1	-10	.	-18	5
COc1ccc(NC(=O)Nc2ccc(F)c(Cl)c2)cc1	17	0	51	6
COC(=O)[C@@H]1CC[C@H](C)[C@@H](c2ccc(C)cc2)N1C(=O)c1ccc(/C=N/O[C@@H](C)c2cn([C@H](CO)Cc3ccccc3)nn2)cc1	.	0	25	16
Fc1ccc(CN2CCN(C(=S)NCCc3ccccc3)CC2)c(Cl)c1	-1	0	85*	-6
CN(C)c1nc(C=C(C#N)C#N)c(Cl)n1-c1ccc(F)cc1	24	0	96*	14
Cc1ccccc1NCc1ccccc1O	-2	0	33	4
C=CCn1c(=NC(=O)c2ccco2)sc2cc(C(=O)OCC)ccc21	-16	0	84*	-19
CCOC(=O)Cn1nc(-c2ccccc2)c2cnc3ccc(C)cc3c21	.	0	73*	9
Cc1ccc(NC(=O)Nc2ccc(F)cc2)nc1	-7	0	77*	15
CCOC(=O)Cc1ccc(NCc2ccc(Cl)cc2)cc1	-4	0	78*	14
COc1cccc(Cn2c(Oc3cccc(C)c3)nc3c2c(=O)n(C)c(=O)n3C)c1	-20	0	79*	17
CC(C)(C)n1nnnc1C(c1ccc(C(F)(F)F)cc1)N(Cc1ccc(F)cc1)Cc1ccco1 (stereo unspecified)	-18	0	82*	.
COc1cccc(C(=O)Nc2ccc(NC(C)=O)cc2)c1	-3	0	-21	.
Cc1ccc(C(C)C)c(OCc2nc(-c3nonc3N)no2)c1	-17	0	95*	17
CCn1c(=O)c(C(=O)NC(C)C)c(O)c2ccccc21	-14	0	72*	.
SMILES	MDM2 E3 inh	Hsp70 activator	CHOP inh	S1P3 antagonist
Cc1ccc(C2NC(=O)Cc3ccccc32)cc1 (stereo unspecified)	0	0	-10	.
O/N=C(\c1ccc(Cl)cc1)c1cc2ccccc2o1	-2	0	85*	15
Cc1cc(C)c2oc(C(=O)Nc3ccc(S(=O)(=O)N4CCCC(C)C4)cc3)cc(=O)c2c1 (stereo unspecified)	-12	0	43	7
O=C(O)c1cc2nc(-c3ccccc3)cc(-c3ccccc3)n2n1	-2	0	-25	-15
CCN(CC)S(=O)(=O)c1cccc(C(=O)N/N=C/c2ccc(O)c(O)c2O)c1	-8	0	58	1
CCc1ccccc1NC(=O)CSc1nc2n[nH]c(C)c2c(=N)n1-c1cccc(OC)c1	4	0	46	.
